# Screens as filed in PubChem.
# Many of the other results were omitted from the sample, so hits are more common in it than they were.
# RORa inhibitor = blocks the human nuclear receptor RORA; inhibition, % at 10 µM; AID 561; hit rate 0.43% among 65,000; CHO-K1 Gal4-RORA LBD luciferase reporter, luminescence; P35398;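 active means inhibition above the mean of all tested compounds plus 3 SD, cut at about 52% in these data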
# Target sequence (P35398 whole entry, looked up, the tested form may be a part): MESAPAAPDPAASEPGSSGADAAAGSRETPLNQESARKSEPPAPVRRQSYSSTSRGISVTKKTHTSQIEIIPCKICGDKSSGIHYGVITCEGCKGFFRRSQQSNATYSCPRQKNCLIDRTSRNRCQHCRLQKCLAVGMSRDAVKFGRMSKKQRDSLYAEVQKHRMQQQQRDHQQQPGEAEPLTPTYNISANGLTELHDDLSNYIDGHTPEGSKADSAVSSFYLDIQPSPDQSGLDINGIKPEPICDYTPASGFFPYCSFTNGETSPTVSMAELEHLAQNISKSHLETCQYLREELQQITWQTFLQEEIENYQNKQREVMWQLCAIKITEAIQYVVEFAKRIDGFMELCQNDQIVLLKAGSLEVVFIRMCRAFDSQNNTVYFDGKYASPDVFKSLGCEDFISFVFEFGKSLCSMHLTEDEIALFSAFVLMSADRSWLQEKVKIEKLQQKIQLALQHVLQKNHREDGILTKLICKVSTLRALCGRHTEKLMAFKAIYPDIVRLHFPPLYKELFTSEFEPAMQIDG
#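 test system = CHO-K1 Gal4-RORA LBD luciferase reporter cells | dosing = 10 µM single point | times = 20 h compound treatment, 37 °C | signal = luciferase luminescence | read-out = % inhibition of basal luciferase versus +RORA/-RORA DMSO controls | benchmarks = mock-transfected cells as 100%, +RORA DMSO cells as 0% | replicates = tested once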
# Hits are given with their value; n = inactive.
SMILES,RORa inhibitor
Cc1ccc(NC(=O)Cc2nn(C)c(=O)c3ccccc23)cc1F,76
CC(=O)OC1=C(C#N)Cn2ccc3cccc1c32,n
CC(C)CCNC(=O)NC(=O)COc1ccccc1C#N,n
CC(=O)OCC(OC(C)=O)C(OC(C)=O)C(OC(C)=O)C(=O)Nc1ccc(C)cc1 (stereo not drawn),n
O=C1c2ccccc2C(=O)C1c1ccc2ccccc2n1,70
O=c1cc(N2CCN(c3cccc(Cl)c3)CC2)[nH]c(=O)n1C1CCCCC1,65
C/C(O)=c1/ccc2cccc3nc(C)nc1c23,n
Cn1cc(S(=O)(=O)NCc2cccs2)c(=O)n(C)c1=O,n
Cc1nn(-c2nc3ccccc3s2)c(N)c1Sc1ccc(F)cc1,n
Cc1cc(C(=O)CSc2nnc(-c3ccco3)o2)c(C)n1Cc1ccco1,n
Cc1ccnc(NC(=O)CCCOc2cc(=O)n(C)c3ccccc23)c1,57
c1ccc(-c2noc(C3CCCCC3)n2)nc1,n
Cc1csc(SCC(=O)c2cc(C)n(Cc3cccs3)c2C)n1,77
Cc1ccc2c(=O)c(CN(C)C3CCN(C)CC3)c(C)[nH]c2c1C,n
Cc1nc(SCC(=O)Nc2c(C)n(C)n(-c3ccccc3)c2=O)n[nH]1,n
CCCCS(=O)(=O)/C=C\C=C/S(=O)(=O)CCCC,91
COc1ccccc1N1CCN(c2cc(=O)n(-c3ccccc3Cl)c(=O)[nH]2)CC1,n
Cc1ccc(NC(=O)NC2(C(=O)NCc3ccco3)CCCCC2)cc1,n
CCOc1ccc2nc(N3CCC(C(=O)N4CCN(c5ncccn5)CC4)CC3)sc2c1,n
CCC12CN(C(=O)c3ccc(OC)cc3)CC(CC)(CN(C(=O)c3ccc(OC)cc3)C1)C2=O,n
Cc1csc(NC(=O)CNC(=O)OCc2ccccc2)n1,n
C=CCc1cccc2cc(NC(C)=O)c(=O)oc12,n
Cc1ccc(-c2nc(-c3ccccn3)no2)cc1Cl,81
O=C(NCc1ccc(F)cc1)c1cc2n(n1)C(C(F)(F)F)CC(C1CC1)N2 (stereo not drawn),n
O=C(CSc1nnc(-c2ccccc2Cl)o1)N1CCCCC1,n
SMILES,RORa inhibitor
CS(=O)(=O)Nc1ccc(S(=O)(=O)NCCc2ccccc2)cc1,n
COc1ccc(Nc2nccc3c2nnn3C)cc1,n
Cc1cccc(-c2noc(Cc3ccccc3)n2)c1,n
Cc1oc2cc(O)cc(O)c2c(=O)c1-c1ccc2c(c1)OCCCO2,n
Cc1c(C(=O)Nc2ccncc2)oc2c1C(=O)CC(C)(C)C2,n
CN(C)c1ccc(NC(=S)c2ccccn2)cc1,84
O=C1Nc2ccc(S(=O)(=O)NCCC3=CCCCC3)c3cccc1c23,n
Cc1ccc(C2=Nc3ccccc3NC(C)(c3ccc(C)o3)C2)o1 (stereo not drawn),n
c1ccc(Cc2nc(-c3ccccn3)no2)cc1,n
COc1cc(NC(=O)CSc2nc(C)cs2)cc(OC)c1,n
Cc1oc(-c2ccc3c(c2)OCCO3)cc1C(=O)NC(CCC(=O)O)C(=O)O (stereo not drawn),n
CC1CCN(c2nc3ccc(C(=O)O)cc3s2)CC1,92
O=C(Nc1ccccc1)NC1(C(=O)N2CCN(c3ncccn3)CC2)CCCCC1,n
O=C(CSc1nnnn1-c1ccccc1)NC(=O)Nc1ccc2c(c1)OCCO2,n
Cc1cccc(N(Cc2cc3ccccc3[nH]c2=O)C(=O)c2ccco2)c1C,n
CSCCC(CO)NC(=O)OCc1ccccc1 (stereo not drawn),n
CC(=O)C(C)Oc1ccc2c3c(c(=O)oc2c1C)CCCC3 (stereo not drawn),n
CC1CCCN(c2ncnc3c2cnn3-c2ccccc2)C1 (stereo not drawn),57
COc1cccc(OC)c1-c1nn2c(-c3ccccc3Cl)nnc2s1,n
CCN(CC)c1ccc2cc(NC(=O)CCC(=O)O)c(=O)oc2c1,66
O=C(NCc1ccc2c(c1)OCO2)C1CC(=O)N(c2ccc(O)cc2)C1 (stereo not drawn),n
COc1ccc(CCNc2ncnc3c2oc2ccccc23)cc1OC,84
CC(=O)c1c(N2CCN(Cc3ccc4c(c3)OCO4)CC2)nc(=S)n(-c2ccccc2)c1C,n
Cc1cc(C)c(-c2cc(C(F)(F)F)no2)c(=O)[nH]1,n
Cc1onc(-c2ccccc2Cl)c1C(=O)NCCN1Cc2ccccc2C1=O,n
SMILES,RORa inhibitor
Cc1cc(Br)c(S(=O)(=O)n2nnc3ccccc32)cc1C,n
c1ccc(Nc2nc3ccccc3[nH]2)nc1,n
COc1ccc(N(C(=O)Cn2nnc3ccccc32)C(C(=O)NCc2ccco2)c2ccc(C)o2)cc1 (stereo not drawn),n
Cc1csc(SCc2ccccc2C(=O)O)n1,n
COc1ccc(CCNC(=O)C2CCCN(S(C)(=O)=O)C2)cc1OC (stereo not drawn),n
Cn1nc(CC(=O)Nc2ccc3c(c2)OCCO3)c2ccccc2c1=O,75
CCCCNC(=O)c1cc2c(=O)n3cccc(C)c3nc2n(Cc2ccncc2)c1=N,n
CC1CC(C)CN(c2ncnc3c2cnn3-c2ccc(Cl)cc2)C1 (stereo not drawn),n
O=C(Nc1nc2ccccc2[nH]1)c1ccc(F)cc1,54
CCc1ccc(OCc2nc(-c3ccccn3)no2)c(Br)c1,n
CCOC(=O)C1=C2N(C)c3ccccc3N2CCC1=O,n
COc1ccc(CCNc2nnc(Sc3nnnn3-c3ccccc3)s2)cc1OC,69
COc1ccc(CNC(=O)CN(CC2CCCO2)C(=O)CNS(=O)(=O)c2ccc(F)cc2)cc1 (stereo not drawn),n
COc1cccc(C2=N/C(=C\N(C)C)C(=O)O2)c1,n
CCOC(=O)c1oc2ccccc2c1NC(=O)c1cc(OC)cc(OC)c1,n
Cc1cc(NC(=O)c2ccc3c(c2)OCCO3)no1,59
CCOc1ccccc1N(CC(=O)Nc1ccc(C)cc1)S(C)(=O)=O,n
Cc1cc(C)nc(Sc2c(F)c(F)c(C(F)(F)F)c(F)c2F)n1,n
CCOc1ccccc1C1C(C#N)=C(SCC(=O)OC)NC(=O)C1C(=O)OC (stereo not drawn),n
FC(F)(F)C1CC(c2cccs2)Nc2ncnn21 (stereo not drawn),n
CCC(NC(=O)Nc1nnc(C(F)(F)F)s1)(C(F)(F)F)C(F)(F)F,94
CN1CCN(c2cc(=O)n(C3CCCCC3)c(=O)[nH]2)CC1,n
Cc1cc(C(=O)CN2C(=O)NC3(CCCc4ccccc43)C2=O)c(C)n1Cc1cccs1 (stereo not drawn),n
COC(=O)/C(=C1/Oc2cc(C)oc(=O)c2S1)C(F)(F)F,95
CCOC(=O)N1CCN(C(=O)c2cccc(-n3c(=S)[nH]c4cc(Cl)ccc4c3=O)c2)CC1,n
SMILES,RORa inhibitor
COc1ccccc1NC(=O)COC(=O)CNC(=O)c1ccc(OC)c(OC)c1,n
COC(=O)c1cc(-c2ccccc2)n(CC(=O)O)c1C,n
O=C(CSCc1cccc(F)c1)N1CCN(c2ccccc2)CC1,n
Cc1c(C(=O)Nc2ccccc2)sc2nc(-c3ccccc3)cn12,n
Cc1ccc(NC(=O)Cn2nc(C)c3ccccc3c2=O)cc1F,n
O=c1c2ccccc2cnn1-c1nc2ccccc2s1,90
COc1ccc(NC(=O)CCCC2=NS(=O)(=O)c3ccccc3N2)cc1,n
O=C(CSc1nc2ccccc2c(=O)n1Cc1ccco1)c1ccc(F)cc1,n
CCOC(=O)c1ccc(NC(=O)c2cc(S(=O)(=O)N3CCOCC3)ccc2O)cc1,n
COc1ccc(-n2c(=O)c3ccccc3n(CC(=O)NC3CCCC3)c2=O)c(OC)c1,n
COC(=O)CCC(=O)Nc1cccc(Br)c1,n
CCN(CC)CCNC(=O)CCc1n[nH]c(=O)c2ccccc12,n
COc1cccc(C2C(C(=O)Nc3ccc(C)cc3C)=C(C)Nc3ncnn32)c1OC (stereo not drawn),n
Cc1cc(C)c(NC(=O)Cn2c(=O)n(Cc3ccco3)c(=O)c3ccccc32)c(C)c1,n
